Hit rate of the full screen: of about 2,500 compounds, about 1,200 (48%) were called active.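 Rule for the calls: active = mean activation above the low control average plus 3 SD, as set in the primary screen (cut at about 12% in these data); inactive = the rest.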 The set was probably picked from earlier hits. The list shows a part of the results.
target: Troponin I, cardiac muscle (Homo sapiens) + Troponin T, cardiac muscle (Homo sapiens) + Troponin C, slow skeletal and cardiac muscles (Homo sapiens) (UniProt P19429+P45379+P63316); experiment: cardiac RTF calcium sensitivity activators, confirmation, biochemical, IANBD-TnC fluorescence, triplicate (AID 504383); conditions: IANBD-labeled cardiac RTF, Ca2+ sensitivity fluorescence; at 7.2 µM; stronger effect = higher value; scaled from EC20 to saturating calcium; tested at EC20 calcium, 0.472 mM;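 note: 0% = DMSO at 0.472 mM calcium and 100% = DMSO at 2.9 mM calcium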
Outline: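 Assay system: labelled regulated thin filaments / Timing: 15 min at 25 °C / Detection: fluorescence intensity of labelled filaments / Measure: fluorescence gain scaled between EC20 and EC100 calcium controls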

SMILES	activation
COC(=O)c1ccc(-c2ccc(F)cc2)nc1C	-3.68% (inactive)
CCNc1cccc2c1C(=O)N(C)C2=O	1.44% (inactive)
CCN1C(=O)/C(=C/c2ccc(N3CCCC3)cc2)NC1=S	7.36% (inactive)
O=C(CNC(=O)C12CC3CC(CC(C3)C1)C2)OCC(=O)N1CCCCC1	11.6% (inactive)
COc1ccc(/C=c2\s/c(=C/C(=O)c3ccc(C)cc3)[nH]c2=O)c(OC)c1	10.7% (inactive)
CCN1CCN(Cc2c(O)ccc3c2O/C(=C\c2ccc(C)cc2)C3=O)CC1	5.39% (inactive)
COCCn1c(-c2ccc(C)cc2)nc2oc3cc(OC)ccc3c(=O)c2c1=O	10.7% (inactive)
Nc1ccc2nc3c(=O)[nH]c(=S)[nH]c3nc2c1	28.7% (active)
Cc1ccc(C)c(OCCN2C(=O)NC3(CCc4ccccc4C3)C2=O)c1 (centres undefined)	2.13% (inactive)
CN1C=CC2=C(C#N)C(N)C(C#N)(C#N)C(c3ccccc3)C2C1 (centres undefined)	4.16% (inactive)
CCN1C(=O)[C@@H]2[C@@H](c3ccc(-c4cccc(Cl)c4)cc3)N3CCC[C@@]3(C(=O)OC)[C@@H]2C1=O	14% (active)
CC(C)(C)c1ccc(C(=O)Nc2cccc3ncccc23)cc1	10.2% (inactive)
CN(C)c1ccc(/C=C(\C#N)C(=O)c2ccccc2)cc1	9.54% (inactive)
CCOc1ccc(N(C)c2ccc(/C=C3/SC(=S)NC3=O)cc2)cc1	20.5% (active)
COC(C(=O)Nc1c(F)cccc1F)c1ccccc1 (centres undefined)	13.6% (active)
C=CCn1cccc(C(=O)Nc2ccc(OC)c(Cl)c2)c1=O	7.57% (inactive)
COc1ccc(-c2nn(-c3ccccc3)cc2/C=N/NC(N)=S)cc1OC	29% (active)
Fc1ccc(CNC(=S)NCc2ccc(F)cc2)cc1	54.8% (active)
CCOc1cc2c(cc1/C=C/c1noc(C)c1[N+](=O)[O-])OC(C)C2 (centres undefined)	330% (active)
COc1ccc(/C=C2\SC(=O)NC2=S)cc1OC	7.81% (inactive)
CCOc1nnc(C)c2c(C)n(-c3cccc(Cl)c3)nc12	5.31% (inactive)
COc1ccc(C(Nc2ccc(S(=O)(=O)NCC3CCCO3)cc2)C(=O)NC(C)(C)C)cc1OC (centres undefined)	9.44% (inactive)
Cc1noc(C)c1C(=O)Nc1nc2ccccc2s1	28.4% (active)
CC(C)n1cc(/C=C/c2cc[n+](C)cc2)c2ccccc21	31.7% (active)

SMILES	activation
CC1=Nc2ccccc2/C1=C\c1nc(-c2ccc(F)cc2)oc1O	7.33% (inactive)
CC1=CC(=C(C#N)c2nc3ccccc3s2)C=C(C)N1c1ccc(F)cc1	74.2% (active)
CCOc1ccc(CCNC(=O)c2ccc(CNS(=O)(=O)c3ccccc3)cc2)cc1OCC	4.87% (inactive)
O=C1/C(=C/c2cccnc2)SC(=S)N1N1CCOCC1	12.4% (active)
Cc1cccc(/C=N/n2c(-c3ccncc3)n[nH]c2=S)c1	39.4% (active)
CCCCNc1nc(-c2ccccc2)nc(-n2ccnc2)n1	15.9% (active)
CC1=Nc2ccccc2/C1=C\c1nc(-c2ccc(C(F)(F)F)cc2)oc1O	7.9% (inactive)
Cc1ccc(-n2nnnc2-c2cnc3cc4c(cc3c2C)OCO4)cc1	4.93% (inactive)
N#CC1(C#N)C(c2ccccc2)OC23CCCCC2C1(C#N)C(=N)O3 (centres undefined)	-2.46% (inactive)
COc1cc(C(=O)Oc2ccccc2/C=N/NC(=O)c2ccc(Cl)cc2)cc(OC)c1OC	61.8% (active)
Cc1nn(-c2ccccc2)c(N2CCCC2)c1/C=C1\N=C(c2ccc(OC(C)C)cc2)OC1=O	9.02% (inactive)
CCCCCOc1ccc(CN2CCOCC2)cc1Cl	74.8% (active)
Fc1ccc(-c2[nH]ncc2CN(CC2CCC2)CC2CCCO2)c(F)c1 (centres undefined)	46.1% (active)
CN1C(=O)/C(=C\C=C2/CCCN2C)N(C)C1=S	173% (active)
CN(C)Cc1c(O)ccc2c1O/C(=C\C=C\c1ccccc1)C2=O	6.64% (inactive)
Cc1ccc(-c2noc(-c3c(C)noc3C)n2)cc1	9.16% (inactive)
Cc1cccc(N2C(=O)c3cccc4c(N(C)CCO)ccc(c34)C2=O)c1	6.7% (inactive)
CCn1c(Cc2ccccc2)nnc1SCC(=O)OC(C)C	11.8% (active)
O=C1C2C3C=CC(C4CC34)C2C(=O)N1/N=C/c1ccc(-c2ccc(F)cc2[N+](=O)[O-])o1 (centres undefined)	23.2% (active)
COc1ccc(CNS(=O)(=O)c2cc(-c3cc(C)no3)ccc2OC)cc1OC	24.2% (active)
Cc1ccc(OCc2ccc(C(=O)O)o2)cc1C	4.06% (inactive)
CC(Oc1ccc(S(=O)(=O)N2CCCC2)cc1[N+](=O)[O-])C(=O)N(C)c1ccccc1 (centres undefined)	6.91% (inactive)
Cc1nc([N+](=O)[O-])c(Sc2nc3ccccc3n2C)n1Cc1ccccc1	46.8% (active)
COc1ccc(Cc2n[nH]c(=O)c3ccccc23)cc1OC	5.9% (inactive)

SMILES	activation
COC(=O)c1ccc2c(c1)C(C)(C)C(/C=C/c1ccccc1O)=[N+]2C	7.52% (inactive)
CCOC(=O)c1sc(N)c(C#N)c1COC(=O)CNC(=O)c1ccccc1	8.8% (inactive)
COc1ccc(CN2CNc3c(c(=O)n(C)c(=O)n3C)C2)cc1	14.9% (active)
CN1/C(=C\C(=O)c2ccco2)C(C)(C)c2ccccc21	7.09% (inactive)
CCN(CC)c1ccc2oc(=O)c(C)nc2c1	364% (active)
CSc1ccc(C2NC(=O)c3c(sc4c3CCN(C)C4)N2)cc1 (centres undefined)	22.9% (active)
CC(C)(C)NCc1cc(Cl)ccc1OCc1cccs1	47% (active)
Cc1cc(C)n2nc(C(=O)N3CCCC(Nc4ccc(C(C)C)cc4)C3)cc2n1 (centres undefined)	11.9% (active)
Cc1ccc(C(=O)NNC(=O)CSc2nnc(-c3ccncc3)n2-c2ccc(C)cc2)cc1	7.51% (inactive)
Cc1ccc(N=C2NC(=O)/C(=C/c3cccnc3)S2)cc1C	3.85% (inactive)
CC(C)c1ccc(OCC(=O)NC(Cc2c[nH]c3ccccc23)C(=O)O)cc1 (centres undefined)	4.54% (inactive)
COc1ccccc1C1=NOC(Cn2c(=O)c3c(ncn3C)n(C)c2=O)C1 (centres undefined)	7.68% (inactive)
COc1cccc(/C=C(/C#N)c2nc3ccccc3[nH]2)c1OC(C)C(=O)O (centres undefined)	5.66% (inactive)
Cc1ccc(NC2OC(C(O)CO)C(O)C2O)cc1[N+](=O)[O-] (centres undefined)	8.56% (inactive)
COc1ccc(NC(=O)Nc2cccnc2)c(OC)c1	5.8% (inactive)
CCNC(=S)N/N=C/c1sc(N2CCCCC2)nc1-c1cccs1	1.11% (inactive)
Cc1ccc(S(=O)(=O)Nc2ccccc2N(C)S(=O)(=O)c2ccc(C)cc2)cc1	9.04% (inactive)
COc1ccc(C2NN=C(c3c[nH]c4ccccc34)C2O)cc1 (centres undefined)	36.2% (active)
CCCN(CCC)S(=O)(=O)c1ccc(C(=O)OCCN2C(=O)c3cccc4c(N5CCOCC5)ccc(c34)C2=O)cc1	16.2% (active)
O=C(CSc1ccc(Cl)cc1)Nc1cccc(NC(=O)c2ccco2)c1	9.78% (inactive)
N#C/C(=C/c1ccc(N2CCOCC2)o1)c1ccc(Cl)cc1	9.77% (inactive)
Cc1cc2oc3ccc(NCCCn4ccnc4)cc3c(=O)c2cc1C	1.5% (inactive)
C=CCn1c(=O)c(C(=O)NCCNCC)c(O)c2ccccc21	12.4% (active)
CCN1CCc2c(sc(NC(=O)c3ccc(S(=O)(=O)N(C)c4ccccc4)cc3)c2C(=O)NC)C1	10.6% (inactive)

SMILES	activation
O=C(c1ccc(COc2ccccc2Br)o1)N1N=C(C(F)F)CC1(O)C(F)F (centres undefined)	34.5% (active)
Cc1cccc(N2C(=O)c3cccc4c(N)ccc(c34)C2=O)c1	0.54% (inactive)
CCOC(=O)COn1c(=O)c(-c2cc3ccccc3o2)[n+]([O-])c2ccccc21	2.03% (inactive)
CC1=CN2C(=N)/C(=C/c3ccc([N+](=O)[O-])o3)C(=O)N=C2S1	14.5% (active)
CC(C)(C)OC(=O)N1CCC(Cc2cc(-c3cccnc3)no2)(C(=O)O)CC1	15.8% (active)
N=c1oc2ccccc2cc1-c1nc(-c2ccccc2)cs1	4.19% (inactive)
Cc1ccc(N=Nc2c(O)n(CN3CCOCC3)c3ccccc23)cc1	35.8% (active)
COc1ccc2nc3ccccc3[n+]([O-])c2c1	13.1% (active)
CN1CCC[C@@H]1CCNC(=O)c1cccc2c1C(=O)c1ccc(N3CCCC3)cc1S2(=O)=O	-0.88% (inactive)
Cc1cccc2cc3c(N)c(C(=O)N4CCc5ccccc54)sc3nc12	7.08% (inactive)
COc1cccc(C2C=C(c3ccc(Br)s3)Nc3ncnn32)c1OC (centres undefined)	5.02% (inactive)
Cc1oc2c(cc(NS(=O)(=O)c3ccc(C(C)C)cc3)c3ccccc32)c1C(=O)O	9.7% (inactive)
CCC(CO)[n+]1c(C)cc(/C=C2\Sc3ccccc3N2Cc2ccccc2)cc1C (centres undefined)	3.94% (inactive)
COc1ccc(/C=C2\Oc3cc(OCC(=O)N4CCC(C(=O)O)CC4)ccc3C2=O)c(OC)c1	249% (active)
Cc1ccc(NC(=O)CO/N=C/c2ccc(N(C)C)cc2)cc1	6.41% (inactive)
CN(C)CCNC(=O)c1c(CSc2ccc(Cl)cc2)noc1C(=O)NCc1ccccc1	13.1% (active)
O=C(NCc1cccnc1)/C(=C\c1ccc(-c2ccc(Cl)c(Cl)c2)o1)S(=O)(=O)c1ccccc1	5.91% (inactive)
COc1ccc(CNC(=O)c2sc(=S)n(-c3ccccc3)c2N)cc1	64.8% (active)
Cc1cccn2c(=O)c3cc(C#N)c(=NC(=O)c4cccs4)n(CCCOC(C)C)c3nc12	4.3% (inactive)
O=S(=O)(/N=C(/Nc1nc2ccccc2s1)c1ccccc1)c1ccc(F)cc1	11.4% (inactive)
COc1ccc(CC(=O)NNC(=O)c2ccncc2)cc1	8.9% (inactive)
O=C(O)CCNc1cc(N2CCN(C(=O)c3ccco3)CC2)c2noc3c2c1C(=O)c1ccccc1-3	3.54% (inactive)
